From PubChem
Many of the other results were omitted from the sample, so hits are more common in it than they were.
CHOP inh = blocks CHOP induction under ER stress | AID 2732 | inhibition, % at 10 µM | actives 3.8% (n = 220,000) | CHO-K1 CHOP-promoter luciferase, tunicamycin-induced, 15-18 h;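 active = compounds that reduced the stress-induced luciferase reporter signal by more than about 70% of percent inhibition, limit read from the data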
CHOP UPR activ = activators of apoptotic arm of unfolded protein response (CHOP); activation, % at 10 µM; actives 0.34% (n = 330,000); CHO-CHOP luciferase reporter, UPR activation, luminescence; percent of tunicamycin response over DMSO baseline; AID 449763;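 active = at 10 µM dose, activation of 40% or more, normalized to positive control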
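Test system: CHO-CHOP cells, stable luciferase reporter of PERK-eIF2a-CHOP signalling | Quantity: 500 CHO-CHOP cells per well | Buffer or medium: F12 plus 10% serum | Compound dosing: 10 µM single point, 0.5% DMSO | Schedule: 6 h compound treatment, 37 °C | Signal: Luciferase luminescence | Control set: Tunicamycin high control, DMSO low control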
Dynein transport = dynein cargo transport inhibition; 3617.4 mouse cells, GR-EGFP nuclear translocation imaging; test concentration mostly 20 µM; stimulated with dexamethasone, 1 µM; hits give low values; z-score, hits read low; actives 0.47% (n = 220,000);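 active = plate z-score of nuclear minus cytoplasmic receptor signal below a set negative limit, without overly bright fluorescence or cell loss, cut at about -3.5 in these data, passing the limit was not always enough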;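 note: z-score of nuclear minus cytoplasmic ring GR-EGFP intensity difference per well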
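medium = tetracycline-free induction medium containing charcoal-stripped FBS | probe or stimulus = dexamethasone, 1.0 µM final | timing = 48 h induction, then 1 h compound, then 30 min agonist, 37 °C | detection = automated 10x imaging of fixed Hoechst-stained cells | read-out basis = nuclear versus cytoplasmic GR-EGFP signal, averaged per well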
p-CIP stab down = lowers stability of the mouse p/CIP coactivator protein; F442A p/CIP-EGFP cells, EGFP fluorescence, 16 h; Q05BA5; actives 0.01% (n = 290,000); decrease of EGFP signal, % at 10 µM;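 active = EGFP signal decrease of at least 30% at 10 µM or well 3 SD below plate mean, unless failing retest; inactive = the rest, including hits failing retest or dose response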
XBP1 UPR activ = adaptive UPR (XBP1) activation. activation, % at 20 µM. AID 463104. actives 0.33% (n = 330,000). CHO-XBP1 luciferase reporter, IRE1-XBP1 UPR activation, luminescence; percent of tunicamycin response, DMSO as zero;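 active = versus positive control, 20 µM dose yields 30% or more activation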
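Material: CHO cell line with stable XBP1 luciferase reporter; buffer or medium: F12 medium containing 10% fetal bovine serum; compound: single point, 20 µM final compound, 1% DMSO; incubation: 6 h treatment, 37 °C; measured by: glow luminescence from Steady-Glo reagent; evaluation: activation, % of tunicamycin; control set: tunicamycin high, DMSO low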
B2AR ag = human beta-2 adrenergic receptor agonism by FAP; P07550; Am2.2-beta2AR cells, FAP receptor internalization, flow cytometry; response, % (test concentration not listed); actives 0.43% (n = 340,000); AID 504454;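 active = response above a set limit, near 3 SD of response in nonfluorescent compounds, cut at about 42% in these data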
Target sequence (P07550 whole entry, looked up): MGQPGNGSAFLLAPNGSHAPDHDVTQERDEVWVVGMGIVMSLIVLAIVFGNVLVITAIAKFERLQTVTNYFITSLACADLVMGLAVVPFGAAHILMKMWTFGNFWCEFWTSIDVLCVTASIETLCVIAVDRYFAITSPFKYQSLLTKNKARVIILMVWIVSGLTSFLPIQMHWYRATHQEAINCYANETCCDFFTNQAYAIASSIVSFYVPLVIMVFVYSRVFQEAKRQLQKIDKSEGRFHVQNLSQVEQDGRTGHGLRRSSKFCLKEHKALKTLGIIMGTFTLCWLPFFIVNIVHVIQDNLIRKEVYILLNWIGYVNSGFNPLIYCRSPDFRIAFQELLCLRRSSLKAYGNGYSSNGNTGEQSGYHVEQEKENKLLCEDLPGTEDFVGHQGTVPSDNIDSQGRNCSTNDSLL
CHOP confirm = confirmation of CHOP induction inhibitors; shares compounds with CHOP inh; inhibition, % at 10 µM; actives 45% (n = 2,100); CHO-CHOP promoter luciferase reporter, tunicamycin-induced, luminescence;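 active = mean of three repeat readings of reporter signal inhibition above a set limit, cut at about 70% in these data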
Numbers stand for hits; . = inactive; / = not tested or not shown.

SMILES	CHOP inh	CHOP UPR activ	Dynein transport	p-CIP stab down	XBP1 UPR activ	B2AR ag	CHOP confirm
O=C(COC(=O)Cc1c(Cl)cccc1Cl)Nc1ccc(OC(F)(F)F)cc1	109	.	.	.	.	.	86
COc1cc(/C=N/NC(=O)c2ccccc2O)ccc1OCC(=O)Nc1ccccc1	/	.	/	.	.	.	/
CC1(CCC(=O)N2CCCC(N3CCN(c4cccc(C(F)(F)F)c4)CC3)C2)CC1 (stereo unspecified)	/	.	/	.	.	.	/
CCn1c(-c2cc(-c3ccc(C)cc3)nc3ccccc23)n[nH]c1=S	.	.	.	.	.	.	/
CC(=O)Nc1ccc(NC(=O)C(C)OC(=O)c2ccc(C)s2)cc1 (stereo unspecified)	.	.	.	.	.	.	/
COc1ccc(/C=C/C(=O)NC(=S)NNC(=O)Cc2cccs2)cc1	110	.	.	.	.	.	.
O=C(N=Nc1c(O)n(Cc2ccccc2)c2ccccc12)c1cc2ccccc2cc1O	106	/	.	.	/	.	95
COc1cc2c(cc1OC)C(c1cccs1)N(C(=O)c1cccc(S(=O)(=O)N(C)C)c1)CC2 (stereo unspecified)	.	.	.	.	.	.	/
CCc1cccc(CC)c1NC(=O)CO/N=C(\C)c1cccs1	.	.	.	.	.	.	/
COC(=O)c1cc(NC(=S)Nc2cc(Cl)cc(Cl)c2)cc(C(=O)OC)c1	101	.	.	.	.	.	99
Cc1ccc(N2CCN(CC(O)COc3ccccc3)CC2)cc1 (stereo unspecified)	/	.	/	.	.	.	/
O=C(CNc1cccc2ccccc12)N/N=C/C(Br)=C/c1ccccc1	106	.	.	.	.	.	.
O=S(=O)(Nc1cc(Sc2ncn[nH]2)c(O)c2ccccc12)c1ccccc1	106	.	.	.	.	.	77
CNS(=O)(=O)c1cnccc1N1CCN(c2cccc(C(F)(F)F)c2)CC1	.	.	.	.	.	.	/
CCCn1c(SCC(=O)Nc2nnc(C)s2)nnc1C1CC1	/	.	/	.	.	.	/
COc1ccc(CC(=O)NNC2=Nc3cccc4cccc2c34)cc1	100	.	.	.	.	.	.
Cc1noc(C)c1S(=O)(=O)Nc1ccc(C(=O)N2CCc3ccccc3C2)cc1	.	.	.	.	.	.	/
O=C1NC[C@@H](Cc2cccc3ccccc23)N(CCc2cc(C(F)(F)F)cc(C(F)(F)F)c2)C1=O	97	.	.	.	.	.	133
CCc1ccc(-c2cc(C(F)(F)F)n3nc(C(=O)Nc4c(C)nn(Cc5ccc(F)cc5)c4C)cc3n2)s1	.	.	.	.	.	.	/
N#Cc1ccc(CN2CCN(C(=O)c3ccc(S(=O)(=O)N4CCCCCC4)cc3)CC2)cc1	/	.	/	/	.	.	/
Cc1ccc2nc(-c3ccc(NC(=S)NC(=O)C(C)C)cc3)sc2c1	.	.	.	.	.	.	/
COc1ccccc1N1CCN(CCN2C(=O)C3CCCCN3C2=O)CC1 (stereo unspecified)	/	.	/	.	.	.	/
CCOc1cc(C(=O)CSc2nnc(CNc3ccc(Cl)cc3)o2)ccc1NC(=O)CC	105	.	.	.	.	.	112
CN1CCN(NC(=O)c2cc(-c3ccc(Cl)s3)nc3ccccc23)CC1	/	.	/	.	.	.	/
Nc1c2nc(-c3ccccc3)[nH]c(=O)c2nc(=O)n1-c1ccccc1	103	.	.	.	.	.	.
